Data reported in ChEMBL document CHEMBL3596098, “Insights into the interaction of negative allosteric modulators with the metabotropic glutamate receptor 5: discovery and computational modeling of a new series of ligands with nanomolar affinity” (Bioorg Med Chem, 2015).
Each block holds one molecule with its values, some of them ahead of it.

Tests used:
[1] = target: T1, Metabotropic glutamate receptor 1 (Rattus norvegicus, UniProt P23385); test: Displacement of [3H]R214127 from rat cloned mGluR1 receptor expressed in CHO-T-Rex cells after 30 mins by liquid scintillation spectrometry; assay type: cell-based
T1 sequence (P23385 whole entry): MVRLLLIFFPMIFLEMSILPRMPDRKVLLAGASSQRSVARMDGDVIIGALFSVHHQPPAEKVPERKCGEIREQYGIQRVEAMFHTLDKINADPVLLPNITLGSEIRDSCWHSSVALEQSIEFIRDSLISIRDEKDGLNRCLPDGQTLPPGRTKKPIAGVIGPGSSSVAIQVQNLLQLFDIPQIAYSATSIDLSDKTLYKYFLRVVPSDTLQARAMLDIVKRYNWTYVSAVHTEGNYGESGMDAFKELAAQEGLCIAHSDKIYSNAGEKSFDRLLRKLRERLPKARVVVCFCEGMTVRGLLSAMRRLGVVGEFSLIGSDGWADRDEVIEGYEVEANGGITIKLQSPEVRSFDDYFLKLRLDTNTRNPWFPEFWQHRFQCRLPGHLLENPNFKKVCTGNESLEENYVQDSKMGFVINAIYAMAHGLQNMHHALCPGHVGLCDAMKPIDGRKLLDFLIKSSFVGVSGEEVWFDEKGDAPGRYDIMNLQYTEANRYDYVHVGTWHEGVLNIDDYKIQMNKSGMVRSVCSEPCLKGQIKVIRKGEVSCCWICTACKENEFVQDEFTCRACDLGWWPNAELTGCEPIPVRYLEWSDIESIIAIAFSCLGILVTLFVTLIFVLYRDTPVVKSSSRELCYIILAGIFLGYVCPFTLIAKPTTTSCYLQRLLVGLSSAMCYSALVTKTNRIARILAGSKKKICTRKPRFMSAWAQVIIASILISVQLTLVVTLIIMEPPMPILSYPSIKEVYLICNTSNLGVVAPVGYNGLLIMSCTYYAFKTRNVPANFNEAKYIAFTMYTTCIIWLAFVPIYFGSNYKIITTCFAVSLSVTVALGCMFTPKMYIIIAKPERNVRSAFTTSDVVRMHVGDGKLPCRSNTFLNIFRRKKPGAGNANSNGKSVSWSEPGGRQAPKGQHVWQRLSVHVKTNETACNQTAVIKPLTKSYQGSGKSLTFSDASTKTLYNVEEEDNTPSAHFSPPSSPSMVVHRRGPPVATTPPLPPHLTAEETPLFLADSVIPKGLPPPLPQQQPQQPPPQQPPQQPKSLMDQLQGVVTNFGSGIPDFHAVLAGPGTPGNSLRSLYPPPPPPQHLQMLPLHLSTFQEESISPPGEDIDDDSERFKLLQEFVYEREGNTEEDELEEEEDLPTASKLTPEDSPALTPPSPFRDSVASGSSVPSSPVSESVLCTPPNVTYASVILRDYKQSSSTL
How it was run: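 CHO T-REx cells stably expressing rat mGlu1, derepressed by 1 µg/mL tetracycline for 18 h. Nonspecific binding with 1 µM R214127. Filtration, scintillation counting. Ki by Cheng-Prusoff.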

[2] = target: T2, Metabotropic glutamate receptor 5 (Homo sapiens, UniProt P41594); test: Negative allosteric modulatory activity at human cloned mGluR5 receptor expressed in CHO-T-Rex cells assessed as inhibiton of quisqualate-induced calcium mobilization treated 10 mins prior to agonist application by fluorescence analysis; assay type: functional, cell-based
How it was run: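 CHO T-REx cells expressing human mGlu5, induced 18 h with 3 ng/mL tetracycline and seeded at 80,000 cells/well. Loaded 1 h at 37 °C with 2 µM Fluo-4/AM in HBSS with 20 mM HEPES and 2.5 mM probenecid, then washed. Compound (0.5% DMSO final) added 10 min before quisqualate at its daily EC80. Peak minus basal fluorescence read every 1.5 s for 60 s.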
Target sequence in this assay (P41594 whole entry): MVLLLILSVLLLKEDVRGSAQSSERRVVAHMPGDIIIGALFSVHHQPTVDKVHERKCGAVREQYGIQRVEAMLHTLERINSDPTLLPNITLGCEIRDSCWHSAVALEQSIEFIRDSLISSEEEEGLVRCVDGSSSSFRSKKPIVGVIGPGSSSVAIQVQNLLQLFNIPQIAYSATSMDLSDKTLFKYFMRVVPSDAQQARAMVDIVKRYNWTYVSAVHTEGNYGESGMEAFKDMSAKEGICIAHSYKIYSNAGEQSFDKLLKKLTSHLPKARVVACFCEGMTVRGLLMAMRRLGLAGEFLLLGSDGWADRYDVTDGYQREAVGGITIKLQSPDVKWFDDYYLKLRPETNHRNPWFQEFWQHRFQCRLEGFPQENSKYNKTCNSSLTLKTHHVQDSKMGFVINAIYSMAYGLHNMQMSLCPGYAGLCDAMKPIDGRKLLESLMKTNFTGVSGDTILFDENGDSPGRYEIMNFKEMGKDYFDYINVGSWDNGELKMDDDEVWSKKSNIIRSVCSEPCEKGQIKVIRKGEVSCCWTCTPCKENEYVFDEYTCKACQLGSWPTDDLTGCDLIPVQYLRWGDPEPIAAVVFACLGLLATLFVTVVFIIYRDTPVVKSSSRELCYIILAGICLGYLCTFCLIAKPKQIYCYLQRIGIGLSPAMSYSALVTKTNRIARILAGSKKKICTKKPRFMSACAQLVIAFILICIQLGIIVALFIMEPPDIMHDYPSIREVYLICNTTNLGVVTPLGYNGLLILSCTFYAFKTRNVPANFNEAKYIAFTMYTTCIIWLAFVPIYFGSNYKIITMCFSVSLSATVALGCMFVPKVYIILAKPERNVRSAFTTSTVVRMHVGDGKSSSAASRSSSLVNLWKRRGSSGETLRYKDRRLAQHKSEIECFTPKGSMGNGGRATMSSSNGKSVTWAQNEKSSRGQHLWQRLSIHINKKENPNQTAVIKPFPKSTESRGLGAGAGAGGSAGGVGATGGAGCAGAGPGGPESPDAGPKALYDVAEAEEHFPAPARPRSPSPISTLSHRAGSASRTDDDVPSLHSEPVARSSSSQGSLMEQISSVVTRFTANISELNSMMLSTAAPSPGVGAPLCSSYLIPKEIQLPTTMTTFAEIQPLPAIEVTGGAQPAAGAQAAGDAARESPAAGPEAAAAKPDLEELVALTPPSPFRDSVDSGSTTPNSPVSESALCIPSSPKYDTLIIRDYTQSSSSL

[3] = target: Metabotropic glutamate receptor 5 (Rattus norvegicus, UniProt P31424); test: Displacement of [3H]MPEP from mGluR5 receptor in Sprague-Dawley rat forebrain membrane after 60 mins by liquid scintillation spectrometry
Sequence of Metabotropic glutamate receptor 5 (Rattus norvegicus, UniProt P31424) (P31424 whole entry): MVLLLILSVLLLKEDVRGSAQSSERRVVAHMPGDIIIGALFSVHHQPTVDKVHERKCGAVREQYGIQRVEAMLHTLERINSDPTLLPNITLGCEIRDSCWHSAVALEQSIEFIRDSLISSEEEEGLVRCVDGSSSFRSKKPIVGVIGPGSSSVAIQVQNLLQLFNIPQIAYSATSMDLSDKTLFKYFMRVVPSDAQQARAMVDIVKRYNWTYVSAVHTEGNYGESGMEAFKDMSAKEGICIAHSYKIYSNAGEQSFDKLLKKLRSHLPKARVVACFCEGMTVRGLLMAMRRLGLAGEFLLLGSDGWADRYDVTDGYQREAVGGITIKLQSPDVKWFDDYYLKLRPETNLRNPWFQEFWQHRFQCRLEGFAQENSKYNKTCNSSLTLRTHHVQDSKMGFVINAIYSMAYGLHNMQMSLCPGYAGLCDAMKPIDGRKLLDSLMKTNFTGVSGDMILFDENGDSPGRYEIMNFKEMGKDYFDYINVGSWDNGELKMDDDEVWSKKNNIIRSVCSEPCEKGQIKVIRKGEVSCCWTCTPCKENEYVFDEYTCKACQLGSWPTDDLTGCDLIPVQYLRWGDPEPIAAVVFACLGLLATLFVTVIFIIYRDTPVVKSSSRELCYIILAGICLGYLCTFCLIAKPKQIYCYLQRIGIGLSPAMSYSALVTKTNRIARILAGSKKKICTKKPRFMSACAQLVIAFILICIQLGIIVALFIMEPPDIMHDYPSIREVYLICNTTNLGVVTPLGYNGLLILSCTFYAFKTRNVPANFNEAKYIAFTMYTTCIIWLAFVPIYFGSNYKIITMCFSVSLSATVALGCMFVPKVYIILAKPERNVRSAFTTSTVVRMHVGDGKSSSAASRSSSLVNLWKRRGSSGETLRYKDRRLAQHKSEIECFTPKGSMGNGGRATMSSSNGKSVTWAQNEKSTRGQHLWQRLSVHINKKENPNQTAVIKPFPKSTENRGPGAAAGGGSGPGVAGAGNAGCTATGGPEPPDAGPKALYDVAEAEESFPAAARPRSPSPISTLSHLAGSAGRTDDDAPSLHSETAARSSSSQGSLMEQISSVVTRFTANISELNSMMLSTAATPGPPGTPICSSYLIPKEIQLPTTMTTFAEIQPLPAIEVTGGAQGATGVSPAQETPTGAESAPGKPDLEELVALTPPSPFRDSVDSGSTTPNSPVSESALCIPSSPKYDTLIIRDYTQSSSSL

[4] = target: T2, Metabotropic glutamate receptor 5; test: Non-competitive antagonist activity at human cloned mGluR5 receptor expressed in CHO-T-Rex cells assessed as inhibiton of quisqualate-induced calcium mobilization at 0.3 nM treated 10 mins prior to agonist application by fluorescence analysis; assay type: functional, cell-based
Target sequence in this assay (P41594 21-1212 limits assumed): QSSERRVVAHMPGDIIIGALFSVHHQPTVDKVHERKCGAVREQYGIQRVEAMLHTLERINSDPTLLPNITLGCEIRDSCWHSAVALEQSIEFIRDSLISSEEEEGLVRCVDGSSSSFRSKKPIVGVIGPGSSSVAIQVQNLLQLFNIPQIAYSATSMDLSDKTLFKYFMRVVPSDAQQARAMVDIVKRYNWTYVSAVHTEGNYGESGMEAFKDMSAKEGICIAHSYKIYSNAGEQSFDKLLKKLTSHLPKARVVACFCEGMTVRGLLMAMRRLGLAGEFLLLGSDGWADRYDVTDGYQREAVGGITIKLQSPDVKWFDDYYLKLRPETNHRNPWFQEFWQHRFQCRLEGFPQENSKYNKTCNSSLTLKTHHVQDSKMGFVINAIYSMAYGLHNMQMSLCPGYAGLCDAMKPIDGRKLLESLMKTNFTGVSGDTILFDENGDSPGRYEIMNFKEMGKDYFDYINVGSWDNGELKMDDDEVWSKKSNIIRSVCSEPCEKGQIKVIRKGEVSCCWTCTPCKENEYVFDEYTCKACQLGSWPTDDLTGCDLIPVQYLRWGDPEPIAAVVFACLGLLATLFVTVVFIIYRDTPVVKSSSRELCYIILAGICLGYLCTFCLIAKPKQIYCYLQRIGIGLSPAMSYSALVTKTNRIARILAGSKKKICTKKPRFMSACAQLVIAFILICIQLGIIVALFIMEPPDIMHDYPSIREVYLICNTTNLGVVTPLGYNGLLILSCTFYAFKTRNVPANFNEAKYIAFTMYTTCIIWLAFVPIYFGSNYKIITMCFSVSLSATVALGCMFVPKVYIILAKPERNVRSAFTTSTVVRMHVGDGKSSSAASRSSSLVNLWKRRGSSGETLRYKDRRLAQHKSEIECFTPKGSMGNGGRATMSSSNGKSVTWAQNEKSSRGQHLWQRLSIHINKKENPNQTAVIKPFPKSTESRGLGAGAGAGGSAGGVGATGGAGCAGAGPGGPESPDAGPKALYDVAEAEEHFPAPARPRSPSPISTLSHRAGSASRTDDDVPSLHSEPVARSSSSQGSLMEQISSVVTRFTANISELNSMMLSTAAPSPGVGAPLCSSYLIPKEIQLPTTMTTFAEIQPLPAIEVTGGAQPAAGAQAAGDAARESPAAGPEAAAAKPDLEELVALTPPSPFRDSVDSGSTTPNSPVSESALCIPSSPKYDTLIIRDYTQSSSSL

[5] = target: T2, Metabotropic glutamate receptor 5; test: Displacement of [3H]MPEP from human cloned mGluR5 receptor expressed in CHO-T-Rex cells after 60 mins by liquid scintillation spectrometry; assay type: cell-based
Target sequence in this assay (P41594 whole entry): as the sequence (P41594 whole entry) above

[6] = target: T1, Metabotropic glutamate receptor 1; test: Negative allosteric modulatory activity at rat cloned mGluR1 receptor expressed in CHO-T-Rex cells assessed as inhibiton of quisqualate-induced calcium mobilization treated 10 mins prior to agonist application by fluorescence analysis; assay type: functional, cell-based
How it was run: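 CHO T-REx cells expressing rat mGlu1, induced 18 h with 10 ng/mL tetracycline and seeded at 80,000 cells/well. Loaded with 2 µM Fluo-4/AM (1 h, 37 °C, HBSS/HEPES/probenecid), then washed. Compound (0.5% DMSO final) given 10 min before quisqualate at its daily EC80. Peak minus basal fluorescence recorded over 60 s. Three independent experiments.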

SMILES: Cc1cccc(C#CC=C2CCN(c3ncccc3[N+](=O)[O-])CC2)n1
IC50 [2]: 0.8 nM
Ki [3]: 0.03 nM
inhibition [4]: 50%
Ki [5]: 0.5 nM
Ki [1]: 184 nM
IC50 [6]: 448 nM

SMILES: CC1(C)CN(c2ccc(C#CC=C3CCN(c4ncccc4[N+](=O)[O-])CC3)cc2)C1=O
Ki [5]: > 1000 nM

SMILES: O=C(C#Cc1ccccc1)N1CCN(c2ccccc2[N+](=O)[O-])CC1
Ki [3]: 1.8 nM
Ki [5]: 0.4 nM
Ki [1]: 69.3 nM

SMILES: O=[N+]([O-])c1cccnc1N1CCC(=CC#Cc2ccccn2)CC1
IC50 [2]: 0.4 nM
Ki [3]: 0.1 nM
Ki [5]: 0.3 nM
Ki [1]: 39.1 nM
IC50 [6]: 207 nM

SMILES: Cc1cccc(C#CC=C2CCN(c3ncc(-c4ccccc4)cc3C#N)CC2)n1
IC50 [2]: 9.7 nM
Ki [3]: 2.9 nM
Ki [5]: 0.5 nM
Ki [1]: 443 nM

SMILES: Cc1ccc([N+](=O)[O-])c(N2CCC(=CC#Cc3ccc(C#N)cn3)CC2)n1
IC50 [2]: 1.3 nM
Ki [3]: 0.4 nM
Ki [5]: 0.3 nM
Ki [1]: 190 nM

SMILES: O=C(c1ccccc1-c1ccccc1)N1CCN(c2ncccc2[N+](=O)[O-])CC1
Ki [3]: > 10000 nM
Ki [5]: > 10000 nM

SMILES: Cc1cccc(C#CC=C2CCN(c3ncccc3[N+](=O)[O-])CC2)c1
IC50 [2]: 1.8 nM
Ki [3]: 0.4 nM
Ki [5]: 0.3 nM
Ki [1]: 18.6 nM
IC50 [6]: 543 nM

SMILES: N#Cc1cc(Cl)cc(C#CC=C2CCN(c3ncccc3[N+](=O)[O-])CC2)c1
Ki [5]: 283 nM
Ki [1]: > 1000 nM

SMILES: Cc1nc(C#Cc2cccnc2)cs1
Ki [1]: > 10000 nM

SMILES: O=[N+]([O-])c1cccnc1N1CCN(CC#Cc2ccccc2)CC1
Ki [3]: 117 nM
Ki [5]: 60.7 nM
Ki [1]: > 1000 nM

Next, values leading:

Ki [1]: > 10000 nM
SMILES: Cc1cccc(C#Cc2ccccc2)n1

Ki [3]: > 10000 nM
Ki [5]: > 10000 nM
SMILES: Cc1ccc([N+](=O)[O-])c(N2CCN(C(=O)c3cccc(-c4ccccc4)c3)CC2)n1

IC50 [2]: 42 nM
Ki [3]: 1.3 nM
Ki [1]: 54.2 nM
SMILES: C=Cc1ccc([N+](=O)[O-])c(N2CCN(C(=O)C#Cc3ccccc3)CC2)n1

Ki [5]: 264 nM
Ki [1]: > 1000 nM
SMILES: Cc1cccc(C#C/C=C2/CCCN(c3nc(C)ccc3[N+](=O)[O-])C2)n1

Ki [3]: > 1000 nM
Ki [5]: > 10000 nM
SMILES: O=C(c1cnc2ccccc2n1)N1CCN(c2ncccc2[N+](=O)[O-])CC1

IC50 [2]: 3.8 nM
Ki [3]: 0.4 nM
Ki [5]: 0.5 nM
Ki [1]: 18.6 nM
IC50 [6]: 1340 nM
SMILES: O=[N+]([O-])c1cccnc1N1CCC(=CC#Cc2cccc(Cl)c2)CC1

IC50 [2]: 36.3 nM
Ki [3]: 313 nM
Ki [5]: 162 nM
SMILES: CN1CC(=O)N=C1NC(=O)Nc1cccc(Cl)c1 [FENOBAM ANHYDROUS]

Ki [1]: > 10000 nM
SMILES: Cc1nc(C#Cc2ccc(-c3cccnc3)nc2)cs1

IC50 [2]: 0.9 nM
Ki [3]: 0.6 nM
Ki [5]: 0.5 nM
Ki [1]: 96.8 nM
IC50 [6]: 271 nM
SMILES: O=C(C#Cc1ccccc1)N1CCN(c2ncccc2[N+](=O)[O-])CC1

IC50 [2]: 2.8 nM
Ki [3]: 0.6 nM
Ki [5]: 0.4 nM
Ki [1]: 4.8 nM
IC50 [6]: 39.3 nM
SMILES: O=[N+]([O-])c1cccnc1N1CCC(=CC#Cc2ccccc2)CC1

IC50 [2]: 10.4 nM
Ki [3]: 0.2 nM
Ki [5]: 0.3 nM
Ki [1]: 70.7 nM
IC50 [6]: 551 nM
SMILES: Cc1cccc(C#CC=C2CCN(c3ccccc3[N+](=O)[O-])CC2)n1

IC50 [2]: 55 nM
Ki [3]: 92 nM
Ki [5]: 29.2 nM
SMILES: Cc1cccc(C#CC=C2CCN(c3ccccc3)CC2)n1

Ki [3]: > 1000 nM
Ki [5]: > 10000 nM
SMILES: O=C(c1ccc(-c2ccccc2)cc1)N1CCN(c2ncccc2[N+](=O)[O-])CC1
